ChEMBL document CHEMBL2331484, “Synthesis and biological evaluation of scopoletin derivatives” (Bioorg Med Chem, 2013)
Active and inactive are the calls of the source. No cut-off for these calls is given here.

system: HUVEC; experiment: Effect on total p38 MAPK level in VEGF-stimulated HUVEC pretreated at 10 to 50 umol/L for 30 mins before VEGF addition by Western blot analysis; format: functional, cell-based; settings: Homo sapiens

Compound | Activity
COc1cc2ccc(=O)oc2cc1OCC(O)CN1CCCCC1 (configuration not stated) | inactive

system: HUVEC; experiment: Effect on total src level in VEGF-stimulated HUVEC pretreated at 10 to 50 umol/L for 30 mins before VEGF addition by Western blot analysis; format: functional, cell-based; settings: Homo sapiens

Compound | Activity
COc1cc2ccc(=O)oc2cc1OCC(O)CN1CCCCC1 (configuration not stated) | inactive

system: HUVEC; experiment: Effect on total ERK1/2 level in VEGF-stimulated HUVEC pretreated at 10 to 50 umol/L for 30 mins before VEGF addition by Western blot analysis; format: functional, cell-based; settings: Homo sapiens

Compound | Activity
COc1cc2ccc(=O)oc2cc1OCC(O)CN1CCCCC1 (configuration not stated) | inactive

system: HUVEC; experiment: Effect on total akt level in VEGF-stimulated HUVEC pretreated at 10 to 50 umol/L for 30 mins before VEGF addition by Western blot analysis; format: functional, cell-based; settings: Homo sapiens

Compound | Activity
COc1cc2ccc(=O)oc2cc1OCC(O)CN1CCCCC1 (configuration not stated) | inactive

target: MAP kinase p38 (Homo sapiens) (UniProt O15264+Q15759+Q16539+P53778); experiment: Inhibition of VEGF receptor signaling in VEGF-stimulated HUVEC assessed a effect on p38 MAPK phosphorylation pretreated at 10 to 50 umol/L for 30 mins before VEGF addition by Western blot analysis; format: protein assay; settings: not given

Compound | inhibition
COc1cc2ccc(=O)oc2cc1OCC(O)CN1CCCCC1 (configuration not stated) | inactive

system: not listed separately; experiment: Inhibition of VEGF receptor signaling in VEGF-stimulated HUVEC assessed a effect on src phosphorylation pretreated at 10 to 50 umol/L for 30 mins before VEGF addition by Western blot analysis; format: cell-based; settings: Homo sapiens

Compound | inhibition
COc1cc2ccc(=O)oc2cc1OCC(O)CN1CCCCC1 (configuration not stated) | inactive

system: not listed separately; experiment: Inhibition of VEGF receptor signaling in HUVEC assessed a inhibition of VEGF-induced Akt phosphorylation pretreated at 10 to 50 umol/L for 30 mins before VEGF addition by Western blot analysis; format: cell-based; settings: Homo sapiens

Compound | inhibition
COc1cc2ccc(=O)oc2cc1OCC(O)CN1CCCCC1 (configuration not stated) | Active

system: PANC-1; experiment: Inhibition of MMP-2 protein expression in human PANC1 cells at 10 to 50 umol/L after 24 hrs by SDS-PAGE analysis; format: functional, cell-based; settings: not given
In short: (§1)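 Gelatin zymography of culture medium from equal numbers of PANC-1 cells exposed to compound for 24 h. Samples run non-reduced and unboiled on 10% polyacrylamide with 1 mg/mL gelatin. Gel washed in 2.5% Triton X-100 buffer, digested 14 h at 37 °C in Tris–HCl/CaCl2/ZnCl2 buffer pH 7.6, then Coomassie-stained. Clear bands imaged.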

Compound | inhibition
COc1cc2ccc(=O)oc2cc1OCC(O)CN1CCCCC1 (configuration not stated) | Active

system: not listed separately; experiment: Inhibition of VEGF receptor signaling in HUVEC assessed a inhibition of VEGF-induced ERK1/2 phosphorylation pretreated at 10 to 50 umol/L for 30 mins before VEGF addition by Western blot analysis; format: cell-based; settings: Homo sapiens

Compound | inhibition
COc1cc2ccc(=O)oc2cc1OCC(O)CN1CCCCC1 (configuration not stated) | Active

system: PANC-1; experiment: Inhibition of MMP-9 protein expression in human PANC1 cells at 10 to 50 umol/L after 24 hrs by SDS-PAGE analysis; format: functional, cell-based; settings: not given; in short: as §1

Compound | inhibition
COc1cc2ccc(=O)oc2cc1OCC(O)CN1CCCCC1 (configuration not stated) | Active

organism: Gallus gallus; experiment: Antiangiogenic activity in chicken embryo chorioallantoic membrane model assessed as inhibition of new blood vessel formation at 10 nmol/egg after 48 hrs by microscopy; format: functional, tissue-based; settings: not given
In short: (§2)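 Fertilized chicken eggs incubated seven days at 37.5 °C, ~55% humidity, and the air sac membrane was detached. Sterile 5 × 5 mm filter paper soaked with DMSO or compound (5 and 10 nmol/egg) was air-dried and placed on the CAM. Eggs were sealed and reincubated. Fat emulsion (20%) was injected into the CAM and vessels photographed. Three independent experiments.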

Compound | inhibition
COc1cc2ccc(=O)oc2cc1OCC(O)CN1CCCCC1 (configuration not stated) | Active

organism: Gallus gallus; experiment: Antiangiogenic activity in chicken embryo chorioallantoic membrane model assessed as inhibition of new blood vessel formation at 5 nmol/egg after 48 hrs by microscopy; format: functional, tissue-based; settings: not given; in short: as §2

Compound | inhibition
COc1cc2ccc(=O)oc2cc1OCC(O)CN1CCCCC1 (configuration not stated) | Active

system: HUVEC; experiment: Antiangiogenic activity against HUVEC assessed as inhibition of VEGF-induced branching and network formation at 25 umol/L after 5 hrs by microscopy; format: functional, cell-based; settings: Homo sapiens
In short: (§3)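 Matrigel-coated wells gelled 37 °C 30 min. DMSO or compound (final 25 µmol/L) added for 30 min before plating. After 5 h, enclosed complete tubes counted in five random fields by microscopy. Triplicate experiments, means ± SEM.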

Compound | inhibition
COc1cc2ccc(=O)oc2cc1OCC(O)CN1CCCCC1 (configuration not stated) | Active

system: HUVEC; experiment: Antiangiogenic activity against HUVEC assessed as inhibition of VEGF-induced tube formation at 25 umol/L after 5 hrs by microscopy; format: functional, cell-based; settings: Homo sapiens; in short: as §3

Compound | inhibition
COc1cc2ccc(=O)oc2cc1OCC(O)CN1CCCCC1 (configuration not stated) | Active

system: HuT78; experiment: Cytotoxicity against human HUT78 cells after 24 hrs by MTT assay; format: functional, cell-based; settings: HuT78, 24 h

Compound | IC50 [µM]
COc1cc2ccc(=O)oc2cc1OCC(O)CN1CCCCC1 (configuration not stated) | 46.6

system: K562; experiment: Cytotoxicity against human K562 cells after 24 hrs by MTT assay; format: functional, cell-based; settings: K562, 24 h

Compound | IC50 [µM]
COc1cc2ccc(=O)oc2cc1OCC(O)CN1CCCCC1 (configuration not stated) | 43.7

system: HL-60; experiment: Cytotoxicity against human HL60 cells after 24 hrs by MTT assay; format: functional, cell-based; settings: HL-60, 24 h

Compound | IC50 [µM]
COc1cc2ccc(=O)oc2cc1OCC(O)CN1CCCCC1 (configuration not stated) | 30.2

system: not listed separately; experiment: Cytotoxicity against human SHG44 cells after 24 hrs by MTT assay; format: functional, cell-based; settings: SHG-44, 24 h

Compound | IC50 [µM]
COc1cc2ccc(=O)oc2cc1OCC(O)CN1CCCCC1 (configuration not stated) | 42.8

system: A-431; experiment: Cytotoxicity against human A431 cells after 24 hrs by MTT assay; format: functional, cell-based; settings: A-431, 24 h

Compound | IC50 [µM]
COc1cc2ccc(=O)oc2cc1OCC(O)CN1CCCCC1 (configuration not stated) | 93.9

system: A549; experiment: Cytotoxicity against human A549 cells after 24 hrs by MTT assay; format: functional, cell-based; settings: A549, 24 h

Compound | IC50 [µM]
COc1cc2ccc(=O)oc2cc1OCC(O)CN1CCCCC1 (configuration not stated) | 42.7

system: MKN-45; experiment: Cytotoxicity against human MKN45 cells after 24 hrs by MTT assay; format: functional, cell-based; settings: MKN-45, 24 h

Compound | IC50 [µM]
COc1cc2ccc(=O)oc2cc1OCC(O)CN1CCCCC1 (configuration not stated) | 78.9

system: HCT-116; experiment: Cytotoxicity against human HCT116 cells after 24 hrs by MTT assay; format: functional, cell-based; settings: HCT-116, 24 h

Compound | IC50 [µM]
COc1cc2ccc(=O)oc2cc1OCC(O)CN1CCCCC1 (configuration not stated) | 26.1

system: HepG2; experiment: Cytotoxicity against human HepG2 cells after 24 hrs by MTT assay; format: functional, cell-based; settings: HepG2, 24 h

Compound | IC50 [µM]
COc1cc2ccc(=O)oc2cc1OCC(O)CN1CCCCC1 (configuration not stated) | 83.9

system: MDA-MB-231; experiment: Cytotoxicity against human MDA-MB-231 cells after 24 hrs by MTT assay; format: functional, cell-based; settings: MDA-MB-231, 24 h

Compound | IC50 [µM]
COc1cc2ccc(=O)oc2cc1OCC(O)CN1CCCCC1 (configuration not stated) | 51.6

system: MDA-MB-435; experiment: Cytotoxicity against human MDA-MB-435 cells after 24 hrs by MTT assay; format: functional, cell-based; settings: MDA-MB-435, 24 h

Compound | IC50 [µM]
COc1cc2ccc(=O)oc2cc1OCC(O)CN1CCCCC1 (configuration not stated) | 63

system: BXPC-3; experiment: Cytotoxicity against human BxPC3 cells after 24 hrs by MTT assay; format: functional, cell-based; settings: BXPC-3, 24 h

Compound | IC50 [µM]
COc1cc2ccc(=O)oc2cc1OCC(O)CN1CCCCC1 (configuration not stated) | 35

system: PANC-1; experiment: Cytotoxicity against human PANC1 cells after 24 hrs by MTT assay; format: functional, cell-based; settings: PANC-1, 24 h

Compound | IC50 [µM]
COc1cc2ccc(=O)oc2cc1OCC(O)CN1CCCCC1 (configuration not stated) | > 100

system: PBMC; experiment: Cytotoxicity against human PBMC after 24 hrs by MTT assay; format: cell-based; settings: not given

Compound | IC50 [µM]
COc1cc2ccc(=O)oc2cc1OCC(O)CN1CCCCC1 (configuration not stated) | > 100

system: HUVEC; experiment: Antiproliferative activity against HUVEC assessed as growth inhibition rate after 24 hrs by MTT assay; format: functional, cell-based; settings: Homo sapiens
In short: (§4)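 HUVECs (passages 3–5, primary cord isolates) seeded at 1 × 10⁴ cells/well. Medium replaced with M199 containing 1% FBS plus compound. Viability read by MTT after 24 h. Percent inhibition was calculated from A570 minus A630 of treated versus control wells, and IC50 determined. Triplicate experiments, means ± SEM.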

Compound | IC50 [µM]
COc1cc2ccc(=O)oc2cc1OCC(O)CN1CCCCC1 (configuration not stated) | 24.2

system: HUVEC; experiment: Antiproliferative activity against HUVEC assessed as growth inhibition rate at 100 uM after 24 hrs by MTT assay; format: functional; settings: Homo sapiens, read-out: GI; in short: as §4

Compound | inhibition of growth at 100 µM [%]
COc1cc2ccc(=O)oc2cc1OCC(O)CN1CCCCC1 (configuration not stated) | 80.7

system: HUVEC; experiment: Antiproliferative activity against HUVEC assessed as growth inhibition rate at 10 uM after 24 hrs by MTT assay; format: functional; settings: Homo sapiens, read-out: GI; in short: as §4

Compound | inhibition of growth at 10 µM [%]
COc1cc2ccc(=O)oc2cc1OCC(O)CN1CCCCC1 (configuration not stated) | 31.4

system: HUVEC; experiment: Antiangiogenic activity against HUVEC assessed as inhibition of VEGF-induced migration at 25 umol/L after 20 hrs by microscopy; settings: Homo sapiens

Compound | inhibition
COc1cc2ccc(=O)oc2cc1OCC(O)CN1CCCCC1 (configuration not stated) | Active
